From ChEMBL document CHEMBL4024772, “Aniline-Based Inhibitors of Influenza H1N1 Virus Acting on Hemagglutinin-Mediated Fusion” (J Med Chem, 2018) come the findings set out here.

One series has as its system Human respirovirus 3. Kind of series: Antiviral activity against Parainfluenza virus 3 infected in African green monkey Vero cells assessed as inhibition of virus-induced cytopathicity after 3 to 6 days by microscopic method. As to conditions: Human respirovirus 3, Vero. Format: functional.
In series [1] the test system is Influenza A virus (A/Puerto Rico/8/1934(H1N1)). Kind of series: Inhibition of HeLa cell expressing Influenza A virus (A/Puerto Rico/8/34(H1N1)) hemagglutinin H1-mediated polykaryon formation at 100 uM preincubated for 15 mins followed by 5 mins of exposure to compound diluted in acidified PBS-CM of pH 5.2 and subsequent incubation with medium containing 10% fetal calf serum for 3 hrs by Giemsa staining-based inverted microscopy relative to control. The procedure, abridged:
(§1)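 HA-transfected cells preincubated with compound, briefly exposed to pH 5.2 to trigger fusion, then kept in medium 3 h for polykaryon formation. Polykaryons were counted in microscopic fields. EC50 is the concentration giving 50% of the polykaryon number of the no-compound control (mean ± SEM, n = 3). Single-concentration tests used 100 μM.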

For series [2], the system named is Influenza A virus. Nature of the series: Antiviral activity against Influenza A virus (A/Puerto Rico/8/34(H1N1)) infected in MDCK cells assessed as inhibition of virus-induced cytopathicity after 72 hrs by microscopic method. Format: functional, cell-based. Particulars: A/Puerto Rico/8/1934(H1N1). An outline of the steps:
(§2)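 MDCK cells infected with influenza virus; viral cytopathic effect scored microscopically at 3 days post infection and confirmed by colorimetric formazan-based MTS viability assay. EC50 is the concentration giving 50% inhibition of viral cytopathicity. For A/HK/7/87 (H3N2) and B/HongKong/5/1972, the highest tested concentration was 100 μM.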

For series [3], the system named is Influenza A virus. Nature of the series: Antiviral activity against Influenza A virus (A/Puerto Rico/8/34(H1N1)) infected in MDCK cells assessed as inhibition of virus-induced cytopathicity after 72 hrs by MTS assay. Particulars: A/Puerto Rico/8/1934(H1N1). Format: functional, cell-based. An outline of the steps:
as §2

The nature of series [4]: Antiviral activity against Influenza A virus (A/Virginia/ATCC3/2009(H1N1)) infected in MDCK cells assessed as inhibition of virus-induced cytopathicity after 72 hrs by microscopic method. Format: functional, cell-based, Influenza A virus (A/Virginia/03/2009(H1N1)). An outline of the steps:
as §2

A short description of series [5]: Antiviral activity against Influenza A virus (A/Virginia/ATCC3/2009(H1N1)) infected in MDCK cells assessed as inhibition of virus-induced cytopathicity after 72 hrs by MTS assay. It is filed as functional, cell-based, Influenza A virus (A/Virginia/03/2009(H1N1)). An outline of the steps:
as §2

Series [6] can be described thus: Cytotoxicity against MDCK cells assessed as decrease in cell viability after 72 hrs by MTS assay. Format: cell-based, Canis lupus familiaris. Particulars: dog. An outline of the steps: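 Uninfected MDCK cells exposed to compound alongside the antiviral assay. Viability was read by colorimetric formazan-based MTS assay, and CC50 is the concentration giving 50% cytotoxicity.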

The nature of series [7]: Cytotoxicity against MDCK cells assessed as effect on cell morphology after 72 hrs by microscopic method. Particulars: dog. It is filed as cell-based, Canis lupus familiaris. The procedure, abridged: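 MDCK cells examined microscopically alongside the antiviral assay. MCC is the minimum compound concentration causing a microscopically detectable alteration of normal cell morphology.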

Series [8] concerns Influenza A virus (A/Hong Kong/7/1987(H3N2)). Nature of the series: Antiviral activity against Influenza A virus (A/Hong Kong/7/1987(H3N2)) infected in MDCK cells assessed as inhibition of virus-induced cytopathicity at 100 uM after 72 hrs. Format: functional, cell-based. An outline of the steps:
as §2

The test system of the next series is Influenza B virus. Nature of the series: Antiviral activity against Influenza B virus (B/Hong Kong/05/1972) infected in MDCK cells assessed as inhibition of virus-induced cytopathicity at 100 uM after 72 hrs. It is filed as functional, cell-based. The procedure, abridged:
as §2

Series [9] has as its system Influenza A virus (A/duck/Hunan/795/2002(H5N1)). Kind of series: Inhibition of HeLa cell expressing Influenza A virus (A/duck/Hunan/795/2002(H5N1)) hemagglutinin H5-mediated polykaryon formation at 100 uM preincubated for 15 mins followed by 5 mins of exposure to compound diluted in acidified PBS-CM of pH 5.2 and subsequent incubation with medium containing 10% fetal calf serum for 3 hrs by Giemsa staining-based inverted microscopy relative to control. The procedure, abridged:
as §1

Series [10] in a line: Inhibition of HeLa cell expressing Influenza A virus (A/Puerto Rico/8/34(H1N1)) hemagglutinin H1-mediated polykaryon formation preincubated for 15 mins followed by 5 mins of exposure to compound diluted in acidified PBS-CM of pH 5.2 and subsequent incubation with medium containing 10% fetal calf serum for 3 hrs by Giemsa staining-based inverted microscopy. On the set-up: species or system Influenza A virus (A/Puerto Rico/8/1934(H1N1)). An outline of the steps: as §1

Series [11] can be described thus: Inhibition of HeLa cell expressing Influenza A virus (A/duck/Hunan/795/2002(H5N1)) hemagglutinin H5-mediated polykaryon formation preincubated for 15 mins followed by 5 mins of exposure to compound diluted in acidified PBS-CM of pH 5.2 and subsequent incubation with medium containing 10% fetal calf serum for 3 hrs by Giemsa staining-based inverted microscopy. The procedure, abridged:
as §1

For series [12], the system named is Influenza A virus (A/X-31(H3N2)). Nature of the series: Inhibition of HeLa cell expressing Influenza A virus (A/X-31(H3N2)) hemagglutinin H3-mediated polykaryon formation preincubated for 15 mins followed by 5 mins of exposure to compound diluted in acidified PBS-CM of pH 5 and subsequent incubation with medium containing 10% fetal calf serum for 3 hrs by Giemsa staining-based inverted microscopy. An outline of the steps: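 Polykaryon assay with cells transfected with H3 HA (A/X31). Cells were preincubated with compound, exposed to low pH to induce cell–cell fusion, then kept in medium 3 h. Polykaryons were counted microscopically relative to the no-compound control.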

Series [13] can be described thus: Inhibition of Influenza A virus (A/Puerto Rico/8/34(H1N1)) neuraminidase using fetuin as substrate. On the set-up: species or system Influenza A virus (A/Puerto Rico/8/1934(H1N1)).
Another series concerns Coxsackievirus B4. Kind of series: Antiviral activity against Coxsackievirus B4 infected in African green monkey Vero cells assessed as inhibition of virus-induced cytopathicity after 3 to 6 days by microscopic method. It is filed as functional. Particulars: Enterovirus B.
Series [14] concerns Influenza A virus. Kind of series: Binding affinity to recombinant Influenza A virus polyhistidine-tagged hemagglutinin H5 expressed in baculovirus infected insect Sf9 cells at 100 uM by STD NMR method. An outline of the steps:
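Saturation-transfer difference NMR with 100 μM compound and 1 μM recombinant H5 HA in 20 mM phosphate pH 7.5, 150 mM NaCl, 100% 2H2O, at 25 °C on a 900 MHz spectrometer with cryoprobe. Relative STD signals were derived per proton.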

Molecules are shown by their SMILES. Activity calls are given as the source filed them. The calls are words filed in the database; no cut-off is given here.

Take `FC(F)(F)c1ccccc1NCC12CC3CC(CC(C3)C1)C2`: in the series on Human respirovirus 3, the concentration for a half-maximal effect (EC50) worked out at 9 µM.
As to `CCc1ccccc1OCCN1CCCCCC1`, the inhibition in [1] and in series [9] was 100% each time. For the same molecule, the EC50 in the series with Influenza A virus [2] was over 100 µM; in the series with Influenza A virus [3] it was over 100 µM; in [4] it was 4 µM; in series [5] it was under 0.8 µM; in series [10], 9.6 µM; in [11], 16.7 µM. Moreover, the CC50 at 72 h in series [6] turned out to be 11 µM. The MCC at 72 h in [7] amounted to 20 µM. Moreover, the inhibition result (in series [8]; in the series on Influenza B virus; in series [12]) was “inactive” throughout. In series [13], this molecule returned a 50% inhibitory concentration (IC50) of 100 µM.
As to `c1ccc(COc2ccc(NCC34CC5CC(CC(C5)C3)C4)cc2)cc1`, the half-maximal effective concentration (EC50) in the series with Coxsackievirus B4 worked out at 8.9 µM.
In the case of `CC(C)c1ccccc1NCCN1CCCCC1`, the inhibition in series [1] and in [9] was 100% each time. In addition, the EC50 came to 4.6 µM in the series with Influenza A virus [2]; 5.5 µM in the series on Influenza A virus [3]; 1.7 µM in series [4]; 1.5 µM in series [5]; 10.1 µM in series [10]; 39.6 µM in series [11]. In [6], the cytotoxic concentration (CC50) at 72 h was over 100 µM. The MCC at 72 h in [7] came out at 100 µM. The inhibition entry (in series [8]; with Influenza B virus; in [12]) was “inactive” in each case. In addition, the IC50 in [13] was over 100 µM. Further, the outcome in the series on Influenza A virus [14] was Active.
